According to ChEMBL document CHEMBL1139014, “Stereochemical sensitivity of the human UDP-glucuronosyltransferases 2B7 and 2B17” (J Med Chem, 2006):

Tests used:
[1] = target: T1, UDP-glucuronosyltransferase 2B7 (Homo sapiens, UniProt P16662); assay: (§1) Inhibition of UGT2B7
T1 sequence (P16662 whole entry): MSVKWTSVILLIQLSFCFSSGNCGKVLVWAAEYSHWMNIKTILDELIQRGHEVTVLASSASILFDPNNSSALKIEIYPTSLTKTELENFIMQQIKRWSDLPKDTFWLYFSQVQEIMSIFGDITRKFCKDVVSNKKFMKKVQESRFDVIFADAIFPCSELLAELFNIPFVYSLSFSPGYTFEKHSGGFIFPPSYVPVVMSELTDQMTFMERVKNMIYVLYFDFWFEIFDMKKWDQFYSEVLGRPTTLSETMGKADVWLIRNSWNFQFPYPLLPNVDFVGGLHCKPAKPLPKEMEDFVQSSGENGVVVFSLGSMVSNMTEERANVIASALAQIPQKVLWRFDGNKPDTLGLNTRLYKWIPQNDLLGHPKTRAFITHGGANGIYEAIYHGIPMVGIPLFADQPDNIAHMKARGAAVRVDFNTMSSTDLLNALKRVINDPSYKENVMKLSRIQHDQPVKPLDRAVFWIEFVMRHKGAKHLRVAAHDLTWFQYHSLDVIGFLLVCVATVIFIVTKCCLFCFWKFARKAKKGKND

UGT2B7 = target: T2, UGT2B7 (Homo sapiens, UniProt P16662); assay: as §1; settings: human; read-out: Imax
T2 sequence (P16662 whole entry): T1 sequence (P16662 whole entry)

[2] = target: T3, UDP-glucuronosyltransferase 2B17 (Homo sapiens, UniProt O75795); assay: (§2) Inhibition of UGT2B17
T3 sequence (O75795 whole entry): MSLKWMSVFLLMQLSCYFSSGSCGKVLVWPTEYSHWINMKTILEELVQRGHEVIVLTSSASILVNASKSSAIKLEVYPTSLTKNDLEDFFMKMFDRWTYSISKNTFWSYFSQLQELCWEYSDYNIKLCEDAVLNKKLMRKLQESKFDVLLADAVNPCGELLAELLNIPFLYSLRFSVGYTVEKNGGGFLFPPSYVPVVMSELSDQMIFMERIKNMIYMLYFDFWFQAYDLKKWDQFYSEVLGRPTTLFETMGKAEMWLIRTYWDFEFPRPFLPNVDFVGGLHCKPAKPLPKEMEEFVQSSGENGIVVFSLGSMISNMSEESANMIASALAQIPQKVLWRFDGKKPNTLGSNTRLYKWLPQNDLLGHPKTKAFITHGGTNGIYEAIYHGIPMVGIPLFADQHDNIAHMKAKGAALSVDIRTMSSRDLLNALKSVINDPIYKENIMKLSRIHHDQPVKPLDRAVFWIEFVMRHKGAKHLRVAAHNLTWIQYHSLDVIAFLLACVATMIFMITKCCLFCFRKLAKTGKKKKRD
Outline: (§3)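 IC50 against UGT2B17-catalyzed glucuronidation of scopoletin, using His-tagged enzyme from insect cells at 0.1 µg/µL. Scopoletin was 300 µM (its Km) with inhibitor at 10–1000 µM. For poorly soluble aliphatic alcohols, inhibitor was 5–100 µM and scopoletin 50 µM. Buffer was 5.0 mM phosphate pH 7.4 with MgCl2 and saccharic lactone. UDPGlcA 5.0 mM; 15 min at 37 °C. Scopoletin glucuronide was read by HPLC fluorescence and fitted to the two-parameter Hill equation.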

UGT2B17 = target: T4, UGT2B17 (Homo sapiens, UniProt O75795); assay: as §2; settings: human; read-out: Imax; outline: as §3
T4 sequence (O75795 whole entry): T3 sequence (O75795 whole entry)

[3] = target: T1, UDP-glucuronosyltransferase 2B7; assay: Competitive inhibition of UGT2B7-catalyzed scopoletin glucuronidation; type: functional
Outline: (§4)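 Recombinant human UGT2B7 from baculovirus-infected insect cells, 0.1 µg/µL, in 5.0 mM phosphate (pH 7.4), 10 mM MgCl2 and 5.0 mM saccharic acid-1,4-lactone. Racemates were tested at three concentrations bracketing Kic estimated by Cheng-Prusoff. Scopoletin was 100–2000 µM. After 5 min preincubation at 37 °C, 5.0 mM UDPGlcA was added and the reaction ran 15 min. Glucuronide was read by HPLC fluorescence (ex 335/em 455 nm). Mechanism came from simultaneous nonlinear regression.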

[4] = target: T3, UDP-glucuronosyltransferase 2B17; assay: Non competitive inhibition of UGT2B17-catalyzed scopoletin glucuronidation; type: functional
Outline: (§5)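 His-tagged human UGT2B17 expressed in insect cells, 0.1 µg/µL, in 5.0 mM phosphate (pH 7.4) with 10 mM MgCl2 and 5.0 mM saccharic acid-1,4-lactone. Initial velocities were taken at scopoletin 100, 250, 500, 1000 and 2000 µM, with racemic inhibitors at three levels bracketing Kic estimated by Cheng-Prusoff. UDPGlcA (5.0 mM final) started the reaction after 5 min preincubation at 37 °C; run 15 min. Scopoletin glucuronide was measured by HPLC fluorescence. Inhibition mechanism was fitted by simultaneous nonlinear regression.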

[5] = target: T3, UDP-glucuronosyltransferase 2B17; assay: Competitive inhibition of UGT2B17-catalyzed scopoletin glucuronidation; type: functional; outline: as §5
[6] = target: T1, UDP-glucuronosyltransferase 2B7; assay: Non competitive inhibition of UGT2B7-catalyzed scopoletin glucuronidation; type: functional; outline: as §4

SMILES	IC50 [1] [µM]	Emax (UGT2B7) [%]	IC50 [2] [µM]	Emax (UGT2B17) [%]	Ki [3] [µM]	Ki [4] [µM]	Ki [5] [µM]	Ki [6] [µM]
Cc1ccc2c(c1)[C@@H](O)CC2	540	64.4	728	58.3	–	–	–	–
C[C@@H](O)c1c2ccccc2cc2ccccc12	344	19.8	703	13.1	–	–	–	–
O[C@@H]1CCOc2ccccc21	507	65.8	448	69.3	–	–	–	–
O[C@H]1CCCc2ccccc21	489	67.8	374	76.1	–	–	–	–
C[C@@H](O)c1ccc2ccccc2c1	–	–	578	16.7	–	–	–	–
Cc1ccc2c(c1)[C@H](O)CCO2	225	83.5	365	72.6	–	–	–	–
C[C@@H](O)c1cccc2ccccc12	130	41.9	389	18.9	–	–	–	–
Cc1cccc2c1CC[C@@H]2O	179	86.4	608	61.7	–	–	–	–
O[C@H]1CCc2ccccc21	513	67.3	545	63.4	–	–	–	–
O[C@@H]1CCc2ccccc21	275	77.1	517	65.3	–	–	–	–
Cc1cccc2c1CC[C@H]2O (racemic)	317	76	682	60.1	–	–	–	–
Cc1ccc2c(c1)C(O)CC2 (racemic)	–	–	–	–	301	1440	427	624
Cc1ccc2c(c1)C(O)CCO2 (racemic)	–	–	–	–	113	608	201	258
C[C@H](O)c1c2ccccc2cc2ccccc12 (racemic)	532	17.7	606	11.1	–	–	–	–
C[C@H](O)c1ccc2ccccc2c1 (racemic)	–	–	657	9.12	–	–	–	–
Cc1cc(C)c2c(c1)C(O)CCC2 (racemic)	–	–	–	–	101	190	57.8	192
C[C@H](O)c1cccc2ccccc12 (racemic)	214	31.8	537	14.3	–	–	–	–
Cc1ccc2c(c1)[C@H](O)CC2 (racemic)	394	71.2	489	69.6	–	–	–	–
Cc1ccc2c(c1)[C@@H](O)CCO2 (racemic)	182	85	325	75.3	–	–	–	–

The remaining lines, values ahead:

IC50 [1] [µM]	Emax (UGT2B7) [%]	IC50 [2] [µM]	Emax (UGT2B17) [%]	Ki [3] [µM]	Ki [4] [µM]	Ki [5] [µM]	Ki [6] [µM]	SMILES
337	73.6	242	78.8	–	–	–	–	O[C@@H]1CCCc2ccccc21
301	80.2	132	89.1	–	–	–	–	COc1cccc2c1CCC[C@@H]2O
166	83.5	98	90.5	–	–	–	–	Cc1cc(C)c2c(c1)[C@@H](O)CCC2
651	62.5	305	77.4	–	–	–	–	O=[N+]([O-])c1ccc2c(c1)[C@@H](O)CCC2
351	77.2	216	80.4	–	–	–	–	COc1ccc2c(c1)[C@@H](O)CCC2
518	68.7	319	74.8	–	–	–	–	O[C@H]1CCOc2ccccc21 (racemic)
284	80.4	162	84.7	–	–	–	–	COc1ccc2c(c1)[C@H](O)CCC2 (racemic)
366	76.5	112	88.9	–	–	–	–	COc1cccc2c1CCC[C@H]2O (racemic)
599	61.9	217	83.5	–	–	–	–	O=[N+]([O-])c1ccc2c(c1)[C@H](O)CCC2 (racemic)
158	85.7	144	87.8	–	–	–	–	Cc1cc(C)c2c(c1)[C@H](O)CCC2 (racemic)
